Assay outcomes deposited in PubChem by The Scripps Research Institute Molecular Screening Center.
ARFGAP1 inh: inhibitors of rat ARFGAP1; Arfgap1-stimulated ARF1 GTP hydrolysis, GDP FP detection; inhibition, % at 16.5 µM; AID 651572; Q62848; 0.26% of 360,000 active;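 active means inhibition above a per-plate limit, mean inhibition of low control wells plus 3 SD, cut at about 25% in these data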;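 further: 0% = DMSO wells with enzyme and 100% = wells lacking Arfgap1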
Target sequence (Q62848 1-136 limits assumed): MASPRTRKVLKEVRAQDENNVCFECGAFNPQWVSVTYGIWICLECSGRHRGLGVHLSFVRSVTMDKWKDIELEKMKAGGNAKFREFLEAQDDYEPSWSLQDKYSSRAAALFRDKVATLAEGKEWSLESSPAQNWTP
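material = rat Arfgap1 catalytic domain, aa 1-136 | also added = human ARF1(Δ1-17)-GTP substrate | compound dosing = one concentration, 16.5 µM, DMSO 1.26% | times = GTP hydrolysis reaction 2 h at 25 °C | measured by = FP, GDP Alexa 633 tracer displaced from anti-GDP antibody, 620/688 nm | evaluation = percent inhibition of Arfgap1-stimulated GTP hydrolysis | replication = single well per compound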
TDP2 inh: TDP2 (human) inhibition, absorbance primary screen; O95551; recombinant TDP2, T5PNP hydrolysis, p-nitrophenol absorbance 415 nm; inhibition, % at 12.8 µM; 0.34% of 370,000 active;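 active means inhibition above the mean of all tested compounds plus 3 SD, set per campaign, cut at about 25% in these data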;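 further: 0% = DMSO with enzyme and 100% = buffer with substrate but no TDP2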
Target sequence (O95551 whole entry, looked up): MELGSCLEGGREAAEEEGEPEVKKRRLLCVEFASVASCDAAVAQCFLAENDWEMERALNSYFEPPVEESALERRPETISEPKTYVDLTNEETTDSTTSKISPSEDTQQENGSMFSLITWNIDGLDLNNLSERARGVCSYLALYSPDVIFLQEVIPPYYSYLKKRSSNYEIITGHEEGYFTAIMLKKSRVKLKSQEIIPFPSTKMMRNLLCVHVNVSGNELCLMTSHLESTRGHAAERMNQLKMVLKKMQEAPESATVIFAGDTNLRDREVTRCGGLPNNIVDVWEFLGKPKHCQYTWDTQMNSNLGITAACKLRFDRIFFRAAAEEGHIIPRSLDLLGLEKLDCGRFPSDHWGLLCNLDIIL
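Read-out basis: percent inhibition. System: recombinant human TDP2. Buffer or medium: Mg2+-containing Tris-HCl buffer, pH 7.5. Repeats: single replicate. Timing: reaction 2 h, 37 °C. Benchmarks: high control without enzyme, low control DMSO plus TDP2. Probe or stimulus: 5 mM T5PNP. Doses: 12.8 µM only. Measured by: epi absorbance of p-nitrophenol freed from T5PNP by hydrolysis.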
ASAP1 inh: blocks human ASAP1-stimulated Arf1 GTP hydrolysis | Q9ULH1 | GDP FP detection | inhibition, % at 16.5 µM | 0.19% of 360,000 active; in the data active means inhibition above about 25%;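 further: 0% = vehicle with enzyme and substrate and 100% = no enzyme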
UHRF1 MBD2 ctr: UHRF1 methyl-DNA binding inhibition | UHRF1 binding to methylated oligo, TR-FRET | inhibition, % at 4.4 µM | 0.75% of 370,000 active; in the data active means inhibition above about 21%;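 further: UHRF1 SRA domain binding a hemimethylated CpG hairpin DNA probe; 0% = median of test compound wells and 100% = reference inhibitor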
LEDGF integ inh: blocks HIV-1 LEDGF/p75-dependent DNA integration. TR-FRET IN-LEDGF/p75 DNA integration, Eu/Cy5. inhibition, % at 3.7 µM. 0.64% of 370,000 active;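 active means inhibition above the screen-wide mean plus 3 SD, cut at about 13% in these data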;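 further: signal is the Cy5 over europium emission ratio at 671 and 618 nm; 0% = plate median of compound wells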
MBD2 inh: inhibitors of human MBD2 binding to methylated oligonucleotide. Q9UBB5. TR-FRET. inhibition, % at 4.4 µM. 0.31% of 370,000 active. AID 686964; in the data active means inhibition above about 13%
* hit, by the source's call. Compounds with a hit are over-represented: about 2% of the library has one in this group of screens.

`O=C(CN1C(=O)/C(=C/c2ccco2)SC1=S)NC1CCS(=O)(=O)C1` (centres undefined) gave ARFGAP1 inh -2.4, TDP2 inh 16.1, ASAP1 inh -21.2, UHRF1 MBD2 ctr 52.5*, LEDGF integ inh 55.2* and MBD2 inh -0.2.
`O=C(O[C@H]1CC[C@@]23CCCN2C(=O)CCC[C@H]3C1)N1CCN(c2ccccc2)CC1` gave TDP2 inh -2.0, UHRF1 MBD2 ctr 1.1, LEDGF integ inh 1.3 and MBD2 inh 2.7.
For Nc1nc(N)c2cc(Sc3ccc(Cl)cc3)ccc2n1 the results were ARFGAP1 inh -2.9, TDP2 inh -17.9, ASAP1 inh 2.8, UHRF1 MBD2 ctr -0.6, LEDGF integ inh -2.5 and MBD2 inh 0.3.
Screening CCOC(=O)CN1C(=O)CCSc2ccc(Cl)cc21 returned ARFGAP1 inh 8.6, TDP2 inh -7.5, ASAP1 inh 2.3, UHRF1 MBD2 ctr 35.9*, LEDGF integ inh -1.6 and MBD2 inh 1.1.
For C[C@@H]1/C=C/CC(=O)N[C@H](c2ccccc2)[C@H](C)/C=C/CC(=O)N[C@@H]1c1ccccc1 the results were TDP2 inh 3.7, UHRF1 MBD2 ctr -2.5, LEDGF integ inh 0.3 and MBD2 inh -6.3.
Screening Cc1ccc(CNC(=O)O[C@H]2CC[C@@]34CCCN3C(=O)CCC[C@H]4C2)cc1 returned TDP2 inh 1.8, UHRF1 MBD2 ctr -0.5, LEDGF integ inh 2.4 and MBD2 inh 5.9.
CN(C)CC(c1ccc(O)cc1)C1(O)CCCCC1 (centres undefined) was read as TDP2 inh -6.6, UHRF1 MBD2 ctr 2.1, LEDGF integ inh -1.2 and MBD2 inh -3.9.
CN(C)C(=O)c1cc2c(c(-c3cccc(-c4ccccc4F)c3)n1)[C@@H](CCO)N(S(C)(=O)=O)C2 was read as ARFGAP1 inh 9.6, TDP2 inh 1.6, ASAP1 inh 4.6, UHRF1 MBD2 ctr 92.1*, LEDGF integ inh -2.1 and MBD2 inh -6.0.
`CCOC(=O)c1cccc(N2C(=O)Nc3ccccc3N2O)c1` gave ARFGAP1 inh 3.2, TDP2 inh -1.0, ASAP1 inh -2.3, UHRF1 MBD2 ctr 22.5*, LEDGF integ inh 1.0 and MBD2 inh 3.3.
For O=c1[nH]c2ccccc2cc1CN(Cc1ccco1)S(=O)(=O)c1ccc(F)cc1 the results were ARFGAP1 inh 3.7, TDP2 inh -9.0, ASAP1 inh 1.0, UHRF1 MBD2 ctr 23.2*, LEDGF integ inh -6.5 and MBD2 inh 10.5.
For Oc1ccc(C=Nc2ccccc2-c2nc3ccccc3[nH]2)c(O)c1 the results were ARFGAP1 inh 7.3, TDP2 inh -0.3, ASAP1 inh 1.4, UHRF1 MBD2 ctr -3.7, LEDGF integ inh 2.5 and MBD2 inh -4.5.
`COc1cccc(C(=O)NCc2nnc(SCC(=O)Nc3nccs3)n2-c2ccccc2)c1` gave ARFGAP1 inh 9.1, TDP2 inh -8.5, ASAP1 inh -5.8, UHRF1 MBD2 ctr 95.5*, LEDGF integ inh 0.9 and MBD2 inh 2.5.
Fc1cccc(Cc2c(C3CCCCC3)nc3c4ccccc4ccn23)c1 was read as ARFGAP1 inh 1.9, TDP2 inh 9.4, ASAP1 inh -16.0, UHRF1 MBD2 ctr 24.9*, LEDGF integ inh -4.7 and MBD2 inh 10.9.
For O=S(=O)(NCc1ccc2c(c1)OCO2)c1cccc(F)c1 the results were ARFGAP1 inh 1.5, TDP2 inh 7.3, ASAP1 inh -6.9, UHRF1 MBD2 ctr -0.7, LEDGF integ inh 2.7 and MBD2 inh -2.5.
COc1ccc(-c2[nH]ncc2CN(C)CCN2CCOCC2)cc1F was read as ARFGAP1 inh 0.3, TDP2 inh -12.8, ASAP1 inh 9.4, UHRF1 MBD2 ctr 21.6*, LEDGF integ inh 2.3 and MBD2 inh 10.8.
Screening COc1ccc(-c2ccc(SCC(=O)Nc3nccs3)nn2)cc1OC returned ARFGAP1 inh 6.5, TDP2 inh -4.8, ASAP1 inh -2.7, UHRF1 MBD2 ctr 21.1*, LEDGF integ inh 3.7 and MBD2 inh 3.7.
Screening CCOC(=O)COc1c(C=O)cc(Br)cc1OC returned ARFGAP1 inh -1.7, TDP2 inh 5.9, ASAP1 inh -1.7, UHRF1 MBD2 ctr 28.4*, LEDGF integ inh 0.2 and MBD2 inh 1.3.
`CC(C)CCn1c(SCC(=O)Nc2ccccc2C(F)(F)F)nc2nccnc2c1=O` gave ARFGAP1 inh -10.1, TDP2 inh -11.2, ASAP1 inh 2.9, UHRF1 MBD2 ctr 22.3*, LEDGF integ inh 5.0 and MBD2 inh 4.8.
For Cc1cc(C)cc(OC[C@@H](O)CN2CCC(C(O)(c3ccccc3)c3ccccc3)CC2)c1 the results were TDP2 inh 0.9, UHRF1 MBD2 ctr -0.5, LEDGF integ inh 1.2 and MBD2 inh 1.3.
Screening CCCCSc1nc2[nH]ncc2c(=O)[nH]1 returned ARFGAP1 inh 0.2, TDP2 inh -2.4, ASAP1 inh -0.6, UHRF1 MBD2 ctr 67.9*, LEDGF integ inh 1.3 and MBD2 inh -6.0.
O=C(Nc1ccc(C(O)(C(F)(F)F)C(F)(F)F)cc1)c1ccccc1C(F)(F)F was read as TDP2 inh 1.2, UHRF1 MBD2 ctr -3.3, LEDGF integ inh -2.3 and MBD2 inh 1.9.
CN(CC#Cc1ccccc1)C(N)=NC(=O)/C=C/c1ccccc1 was read as TDP2 inh -0.8, UHRF1 MBD2 ctr -1.4, LEDGF integ inh 8.0 and MBD2 inh 0.8.
Screening O=C(c1ccc(CNS(=O)(=O)c2ccccc2)cc1)N1CCN(c2ccccn2)CC1 returned ARFGAP1 inh 5.4, TDP2 inh 3.6, ASAP1 inh 3.0, UHRF1 MBD2 ctr 23.1*, LEDGF integ inh 3.1 and MBD2 inh 13.1.
Screening C=C1C(=O)[C@]23C[C@H]1CC[C@H]2[C@]1(C)CCC[C@@](C)(C(=O)OC)[C@H]1C[C@@H]3O returned TDP2 inh 9.8, UHRF1 MBD2 ctr -1.8, LEDGF integ inh 0.8 and MBD2 inh 2.8.
For COC(=O)[C@]12C[C@H](CC(=O)NCC3CCCCC3)C(=O)N(CCC3=CCCCC3)C1=C[C@H](C(C)C)O[C@@H]2C1CC1 the results were TDP2 inh -5.1, UHRF1 MBD2 ctr 0.3, LEDGF integ inh -4.8 and MBD2 inh 2.6.
Cc1noc(C)c1COc1ccccc1C(=O)NC(C)c1ccc(Cl)cc1 (centres undefined) was read as ARFGAP1 inh -11.3, TDP2 inh 4.9, ASAP1 inh -11.7, UHRF1 MBD2 ctr 31.8*, LEDGF integ inh -3.5 and MBD2 inh 0.2.
For Cc1c(N2C(=O)/C(=C/c3cccc4ccccc34)SC2=S)c(=O)n(-c2ccccc2)n1C the results were ARFGAP1 inh -0.7, TDP2 inh -2.9, ASAP1 inh -3.2, UHRF1 MBD2 ctr 30.8*, LEDGF integ inh 2.6 and MBD2 inh -1.6.
